Data on 55 sequences can be found in the array DNA melting data of Ke et al. (doi:10.1101/2024.01.08.574731).

A short description of data set [1]: folding enthalpy; higher = less favourable; fluorescence melt of hairpins on a sequencing array, two-state fit. The following applies: sodium 0.088 M. In outline: (§1)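 Library hairpins on a sequenced MiSeq flow cell carried annealed Cy3 and quencher oligos, and their Cy3 fluorescence was imaged in 50 mM Na-HEPES pH 8.0 with 25 mM NaCl, in 2.5 °C steps up to 60 °C. Signals were normalised to Cy3 before quenching and to control constructs. Melting temperature and folding enthalpy were obtained from bootstrapped two-state fits, combined by inverse-variance weighting across four replicates, and the fitted temperatures were then raised by 9.35 °C to match UV melts.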

The nature of data set [2]: melting temperature; fluorescence melt of hairpins on a sequencing array, two-state fit, raised by 9.35 °C to match UV melts. The note with it: sodium 0.088 M. The method in brief: as §1

As for CGCCCGGAAACGGCAGCG ((((((....)))..))), the folding enthalpy in data set [1] is -30.7 kcal/mol. For the same sequence, in data set [2], the Tm came to 48.7 °C.
As for GCGTATAGACGC ((((....)))), in data set [1], the folding enthalpy is -24.6 kcal/mol. Moreover, in data set [2], the Tm is 50.3 °C.
For GAAAAGCGAAAGCTCTTC (((.(((....))).))) the same measures were -15.4 kcal/mol and 36.5 °C.
Consider GGGAACGAAAGTTTTCCC ((((((....)))..))), for which, in data set [1], the folding enthalpy is -19.1 kcal/mol. For the same sequence, in data set [2], the Tm was found to be 35.5 °C.
With CGTGCTCGGAAACGAACG (((..(((....)))))), the folding enthalpy in data set [1] is -5.98 kcal/mol. Moreover, in data set [2], the Tm was 21.2 °C.
With GTGTCACGAAAGTGCCAC (((.(((....))).))), in data set [1], the folding enthalpy is -51.5 kcal/mol. For the same sequence, the Tm in data set [2] amounted to 52.2 °C.
Take GATCCCCTAGGGGATC ((((((....)))))): in data set [1], the folding enthalpy was -44.1 kcal/mol. Also, the Tm in data set [2] turned out to be 66.6 °C.
For GTTTAGCGAAAGCTGAAC (((.(((....))).))) the same measures were -30.4 kcal/mol and 51.3 °C.
For GAACAAGGAAACTCGTTC ((((.((....)).)))), the folding enthalpy in data set [1] was -16.4 kcal/mol. For the same sequence, in data set [2], the Tm worked out at 27 °C.
As for GTGACTGAAAAGTCAC ((((((....)))))), the folding enthalpy in data set [1] was -37.6 kcal/mol. Also, the Tm in data set [2] came to 61 °C.
As for GATTCTGGAAACAGAATC (((((((....))))))), the folding enthalpy in data set [1] was -43.9 kcal/mol. In addition, in data set [2], the Tm turned out to be 55 °C.
Consider GATCTGCGGGCAGATC ((((((....)))))), for which the folding enthalpy in data set [1] was -42.9 kcal/mol. Besides, the Tm in data set [2] is 60.7 °C.
GGTATGGGAAACTATGCC ((.((.(....).)).)): the folding enthalpy in data set [1] was -23.7 kcal/mol. Also, the Tm in data set [2] turned out to be 30.9 °C.
The corresponding values for CGTCTCGGAAACGAACG (((.(((....)))))) are -23.4 kcal/mol and 36.1 °C.
For GCGGAGCACCGC ((((....)))) the same measures were -11.2 kcal/mol and 61.6 °C.
GTAGTGGGAAACCACTAC (((((((....))))))): in data set [1], the folding enthalpy was -30.3 kcal/mol. Moreover, in data set [2], the Tm is 63.4 °C.
As for GATCTCGTCGAGATC ((((((...)))))), in data set [1], the folding enthalpy is -31.1 kcal/mol. Further, in data set [2], the Tm turned out to be 55.7 °C.
Turning to GTATTGGGAAACTAATAC (((((.(....).))))), the folding enthalpy in data set [1] is -22.2 kcal/mol. Further, in data set [2], the Tm turned out to be 34.8 °C.
For GATCGTGAGTACGATC ((((((....)))))) the same measures were -31.4 kcal/mol and 54 °C.
For GAACGACGAAAGTCCTTC (((.(((....))).))) the same measures were -14.3 kcal/mol and 31.3 °C.
Consider GGGTGTCGAAAGACTCCC (((.(((....))).))), for which the folding enthalpy in data set [1] was -42.3 kcal/mol. Also, in data set [2], the Tm was determined as 58.3 °C.
For CTAGAGAAATCTAG (((((....))))), the folding enthalpy in data set [1] was -7.95 kcal/mol. The Tm in data set [2] stood at 26.2 °C.
With GCTTCGCGAAAGCTCAGC (((..((....))..))), in data set [1], the folding enthalpy was -13.4 kcal/mol. For the same sequence, the Tm in data set [2] came out at 44.5 °C.
In the case of GCAACCGGAAACGGTTAC (.(((((....))))).), the folding enthalpy in data set [1] is -12.4 kcal/mol. Further, the Tm in data set [2] was determined as 41.2 °C.
For GACAAGGCGAAAGCCGTC (((..(((....)))))), in data set [1], the folding enthalpy is -8.66 kcal/mol. In addition, the Tm in data set [2] came to 40.9 °C.
Regarding GAGGGTGGAAACGCTCTC (((.(.(....).).))), the folding enthalpy in data set [1] is -20.3 kcal/mol. Moreover, the Tm in data set [2] is 49.4 °C.
GTCTGCGGAAACGCAAAC ((.((((....)))).)): the folding enthalpy in data set [1] was -15.2 kcal/mol. Moreover, the Tm in data set [2] worked out at 38 °C.
As to GTTGGGTCGAAAGACAAC (((..(((....)))))), the folding enthalpy in data set [1] was -18.2 kcal/mol. For the same sequence, the Tm in data set [2] is 38.1 °C.
Take GATCGCACGGCGATC ((((((...)))))): the folding enthalpy in data set [1] was -33 kcal/mol. The Tm in data set [2] is 69.3 °C.
On to GCAAAACGAAAGTTTGC (((.(((....)))))), for which the folding enthalpy in data set [1] was -30.6 kcal/mol. In addition, the Tm in data set [2] was 50.8 °C.
For GATCCCAGCGGGATC ((((((...)))))), in data set [1], the folding enthalpy is -37.9 kcal/mol. In addition, in data set [2], the Tm is 68.9 °C.
GACGGCCGAAAGGCTGTC (((.(((....))).))): in data set [1], the folding enthalpy is -28.1 kcal/mol. For the same sequence, in data set [2], the Tm came out at 68.8 °C.
Regarding GATCGAGGATTCGATC ((((((....)))))), the folding enthalpy in data set [1] is -36.8 kcal/mol. Besides, the Tm in data set [2] came out at 57.9 °C.
Take GTTGAAGGAAACTTCGAC ((.((((....)))).)): the folding enthalpy in data set [1] was -32.5 kcal/mol. Besides, the Tm in data set [2] was 44.9 °C.
For GATCATAATCATGATC ((((((....)))))) the same measures were -32.1 kcal/mol and 46.2 °C.
In the case of GCGGAACGAAAGTTTCGC (((.(((....))).))), the folding enthalpy in data set [1] is -51.9 kcal/mol. Besides, the Tm in data set [2] was found to be 64.8 °C.
For GATCTCAACCGAGATC ((((((....)))))), in data set [1], the folding enthalpy is -45.1 kcal/mol. The Tm in data set [2] came out at 51.9 °C.
With GTAGGTGCGAAAGCATAC (((..(((....)))))), the folding enthalpy in data set [1] is -8.27 kcal/mol. Also, the Tm in data set [2] stood at 31.1 °C.
With GATCCCTATGGGGATC ((((((....)))))), the folding enthalpy in data set [1] is -31.3 kcal/mol. In addition, the Tm in data set [2] was 65.5 °C.
With GGTCACGGAAACGCGACC ((((.((....)).)))), the folding enthalpy in data set [1] is -50.2 kcal/mol. Besides, in data set [2], the Tm was 54.4 °C.
GCGACAAATCGC ((((....)))): in data set [1], the folding enthalpy was -16.5 kcal/mol. Further, the Tm in data set [2] worked out at 43.6 °C.
For GCTACGCGAAAGCCTGGC ((.(.((....)).).)) the same measures were -13.4 kcal/mol and 34.4 °C.
GTTTCGGGAAACTGAAGC (.(((.(....).))).): in data set [1], the folding enthalpy is -11.2 kcal/mol. Further, the Tm in data set [2] was 37.9 °C.
Take GATCCATATGTGGATC ((((((....)))))): the folding enthalpy in data set [1] is -38.1 kcal/mol. The Tm in data set [2] is 54.9 °C.
Turning to GGGATAGGAAACCATCCC (((((.(....).))))), the folding enthalpy in data set [1] is -30.9 kcal/mol. For the same sequence, in data set [2], the Tm was 43.3 °C.
The corresponding values for GCGTTAGGAAACTAACAC (.(((((....))))).) are -16.2 kcal/mol and 35.9 °C.
For GCGAAGGCGAAAGCCCGC (((..(((....)))))), the folding enthalpy in data set [1] is -18.2 kcal/mol. For the same sequence, the Tm in data set [2] stood at 59.5 °C.
For GACATGACGAAAGTCGTC (((..(((....)))))), the folding enthalpy in data set [1] is -10.3 kcal/mol. Further, the Tm in data set [2] was 41.6 °C.
For the sequence GCTGTTGGAAACAATGGC ((..(((....)))..)), the folding enthalpy in data set [1] is -27.4 kcal/mol. Further, in data set [2], the Tm is 39.9 °C.
As to GGAGTAACGAAAGTTTCC (((..(((....)))))), in data set [1], the folding enthalpy was -16.6 kcal/mol. Besides, the Tm in data set [2] is 30.7 °C.
With CAAACCGAAAGGCTTG (((.((....)).))), the folding enthalpy in data set [1] is -27 kcal/mol. In data set [2], the Tm was determined as 38.4 °C.
For the sequence GGCTATCCGAAAGGAGCC (((..(((....)))))), the folding enthalpy in data set [1] was -27.3 kcal/mol. In addition, the Tm in data set [2] came to 47.1 °C.
Regarding GGTAGGTCGAAAGACACC (((..(((....)))))), in data set [1], the folding enthalpy is -16.5 kcal/mol. The Tm in data set [2] was 35.3 °C.
As to GAGCCAGGAAACTAGCTC ((((.((....)).)))), the folding enthalpy in data set [1] was -26.2 kcal/mol. Further, the Tm in data set [2] was 37.4 °C.
For GGAGCGGGAAACCGCCCC ((.((((....)))).)), in data set [1], the folding enthalpy was -16.3 kcal/mol. The Tm in data set [2] turned out to be 56.7 °C.
